esBAF inh: Bmi1 luciferase reporter increase in mESCs, primary screen, esBAF inhibitor project, mouse ES cells, Bmi1 luciferase knock-in, single point | 24 h; 100% = twice the neutral-well signal | reporter increase, % at 12.5 µM | AID 602393, 2012 | hit rate 2% among 350,000; in the data active = activation above about 40%; inconclusive = no clear call, values can overlap the other calls;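 note: a rise in the Bmi1 reporter signal indicates esBAF inhibition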
NSD2 inh: NSD2 histone methyltransferase inhibitors, primary screen, biochemical, AlphaScreen, single concentration, set 2 | hit rate 0.54% among 310,000 | NSD2 peptide methylation, 120 min | Histone-lysine N-methyltransferase NSD2 (Homo sapiens), O96028 | inhibition, % at 12.5 µM; in the data active = inhibition above about 50%
Xi reactivation: activators of inactive X chromosome reactivation, primary screen, imaging, XiGFP fibroblasts, GFP high-content imaging, set 2; XiGFP mouse fibroblasts, % GFP-positive cells imaging, 3 d; cells co-treated with 5-aza-dC sensitizer; scaled so ellipticine positive control = 100%; activation, % at 7.58 µM; hit rate 0.055% among 360,000; AID 743238, 2013;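 active = mean normalized replicate activation at least 10% and every replicate at or above 10%; inconclusive = only one of the two criteria met; inactive = mean below 10% and not all replicates reach 10%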
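Assay system: SV40-immortalized XiGFP fibroblast cells, line 68-5-11; buffer or medium: DMEM plus 5-aza-dC sensitizer; compound: one concentration, pinned; timing: compounds 3 days, fix/stain 15 min at room temperature; benchmarks: positive control ellipticine, 6 µM final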
CASP6 VEID inh: human caspase-6 inhibitors, primary screen, biochemical, VEID-R110 fluorescence, single point, set 2; inhibition, % at 12.5 µM; hit rate 0.53% among 350,000; purified caspase-6, Z-VEID-R110 cleavage fluorescence;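 active = mean inhibition across replicates at least about 35%, with every replicate also reaching that limit, limit read from the data; inconclusive = only one of the two criteria met; inactive = neither criterion met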
Target sequence (P55212 24-179 limits assumed): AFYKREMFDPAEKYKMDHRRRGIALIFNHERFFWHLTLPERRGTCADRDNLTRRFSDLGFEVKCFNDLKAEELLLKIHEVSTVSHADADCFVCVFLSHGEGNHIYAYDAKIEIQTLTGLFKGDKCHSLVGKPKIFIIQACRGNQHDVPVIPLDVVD
Target sequence (P55212 194-293 limits assumed): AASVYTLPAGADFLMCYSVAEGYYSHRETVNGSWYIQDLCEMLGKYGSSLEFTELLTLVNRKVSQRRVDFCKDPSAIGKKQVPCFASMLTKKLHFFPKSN
Wnt bcat act: Wnt/beta-catenin pathway activators, primary screen, cell-based, plate reader, single point; activation, % at 9.35 µM; Wnt/beta-catenin reporter cell assay, activator; AID 743398, 2014; hit rate 1.2% among 300,000; in the data active = activation above about 30%, passing the limit was not always enough; inconclusive = no clear call, values can overlap the other calls
MITF act: activators of MITF-driven TRPM1 promoter reporter, primary screen, cell-based, SK-MEL-5, luciferase, single point; SK-MEL-5 TRPM1-promoter luciferase, 24 h; % of positive control, neutral wells = 0; activation, % at 12.5 µM; hit rate 0.75% among 300,000;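 active = mean activation of at least 80% with every replicate also reaching 80%; inconclusive = mean reaches 80% but some replicate falls short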
Numbers stand for hits. Shown are actives, neighbours in structure and some others; about 3% of the full set was active somewhere.

Results for Fc1ccc(/C=N/NC2=Nc3cccc4cccc2c34)cc1 ?
NSD2 inh: inactive; Xi reactivation: inactive; Wnt bcat act: 58; MITF act: inactive

Results for O=C(Nc1cccc(-c2ccc(N3CCOCC3)nn2)c1)c1ccc([N+](=O)[O-])cc1 ?
esBAF inh: 52; NSD2 inh: inactive; Xi reactivation: inactive; CASP6 VEID inh: inactive; Wnt bcat act: 31; MITF act: 99

What do the screens show for `CCOc1ccccc1C(=O)NCC(=O)OCc1csc(CC(=O)Nc2ccc(C)cc2)n1`?
esBAF inh: 56; NSD2 inh: inactive; Xi reactivation: inactive; CASP6 VEID inh: inactive; Wnt bcat act: inactive; MITF act: inactive

What do the screens show for `COc1ccc(Cl)cc1NC(=O)c1ccc2c(SCC(=O)O)c3c(nc2c1)CCCC3`?
esBAF inh: inactive; Xi reactivation: inactive; CASP6 VEID inh: 37; Wnt bcat act: inactive; MITF act: inactive

What do the screens show for `CC1(C(=O)NS(=O)(=O)c2ccc(Cl)cc2)CCN1C(=O)c1cccc(F)c1` (centres undefined)?
esBAF inh: inactive; NSD2 inh: inactive; Xi reactivation: inactive; CASP6 VEID inh: inactive; Wnt bcat act: inactive

Results for NCC[C@@H]1CC[C@H](NC(=O)C2CC2)[C@@H](CO)O1 ?
Xi reactivation: inactive; CASP6 VEID inh: inactive

How did COc1ccccc1CNC(=O)C[C@H]1CC[C@H](NC(C)=O)[C@@H](CO)O1 do in these assays?
esBAF inh: inactive; Xi reactivation: inactive; CASP6 VEID inh: inactive

What do the screens show for `C/C(=N\NC(=O)c1ccccc1O)C1CC1`?
esBAF inh: inactive; NSD2 inh: inactive; Xi reactivation: inactive; CASP6 VEID inh: 42; Wnt bcat act: inactive; MITF act: inactive

Results for Cn1ncc([N+](=O)[O-])c1C(=O)Nc1ccc(Cl)cc1 ?
esBAF inh: inactive; NSD2 inh: inactive; Xi reactivation: inactive; CASP6 VEID inh: inactive; Wnt bcat act: inactive; MITF act: inactive

How did CCCN=Cc1sc2ccc(OCC)cc2c1O do in these assays?
esBAF inh: 77; NSD2 inh: inactive; Wnt bcat act: inactive; MITF act: 101

What do the screens show for `CCC(=O)Nc1ccc2c(c1)C(=O)N(C)[C@@H]1CC[C@H](CC(=O)NCc3ccccc3)O[C@@H]1CO2`?
esBAF inh: inactive; Xi reactivation: inactive; CASP6 VEID inh: inactive

What do the screens show for `O=C(NCc1nnc(SCC(=O)N2CCCc3ccccc32)o1)c1ccco1`?
esBAF inh: inactive; NSD2 inh: inactive; Xi reactivation: inactive; CASP6 VEID inh: inactive; Wnt bcat act: 46; MITF act: inactive

Results for Cc1ccc(S(=O)(=O)NC2=C(N3CCN(c4ccccc4F)CC3)C(=O)c3ccccc3C2=O)cc1 ?
esBAF inh: inactive; NSD2 inh: inactive; Xi reactivation: inactive; CASP6 VEID inh: inactive; Wnt bcat act: inactive; MITF act: inactive

Results for COCC(=O)Nc1ccc2c(c1)[C@@H]1C[C@H](CC(=O)NCc3ccccc3OC)O[C@H](CO)[C@@H]1O2 ?
esBAF inh: inactive; Xi reactivation: inactive; CASP6 VEID inh: inactive

Results for Cc1cc(C)c2c(N)c(C(=O)NNC(=O)c3ccccc3)sc2n1 ?
esBAF inh: 66.4; NSD2 inh: inactive; Xi reactivation: inactive; CASP6 VEID inh: inactive; Wnt bcat act: inactive; MITF act: inactive

How did O=C(C[C@H]1C[C@@H]2c3cc(NC(=O)c4cccnc4)ccc3O[C@@H]2[C@@H](CO)O1)NCc1ccccn1 do in these assays?
esBAF inh: inactive; Xi reactivation: inactive; CASP6 VEID inh: inactive

What do the screens show for `CO[C@H]1CN(C)C(=O)c2ccc(NC(C)=O)cc2OC[C@@H](C)N(Cc2ccccc2C(=O)O)C[C@@H]1C`?
esBAF inh: inactive; Xi reactivation: inactive; CASP6 VEID inh: inactive

What do the screens show for `N#CCCN(C(=O)c1cc2c(s1)-c1ccccc1S(=O)(=O)C2)c1ccccc1`?
esBAF inh: inactive; NSD2 inh: inactive; Xi reactivation: inactive; CASP6 VEID inh: inactive; Wnt bcat act: inactive; MITF act: inactive

What do the screens show for `COC(=O)c1c(NC(C)=O)sc(C(=O)N2CCOCC2)c1C`?
esBAF inh: inactive; NSD2 inh: inactive; Xi reactivation: inactive; CASP6 VEID inh: inactive; Wnt bcat act: inactive; MITF act: inactive

Results for CCCNC(=O)C[C@@H]1C[C@H]2c3cc(NC(=O)Nc4ccc(F)cc4)ccc3O[C@H]2[C@H](CO)O1 ?
esBAF inh: inactive; Xi reactivation: inactive; CASP6 VEID inh: inactive

What do the screens show for `Cn1ccc2cc(S(=O)(=O)N3CCN(S(=O)(=O)c4c(F)cccc4F)CC3)ccc21`?
NSD2 inh: inactive

Screens from PubChem.
